Measured values: ChEMBL document CHEMBL4732188, “SARs of a novel series of s-triazine compounds targeting vimentin to induce methuotic phenotype” (Eur J Med Chem, 2021)
Calls of active or inactive are those of the source. No cut-off for these calls is given here.

Experiments:
[1] = tested on: U-87MG ATCC; assay: Induction of vacuolization in human U87 cells at 1 uM by microscopic analysis
[2] = tested on: U-87 MG; assay: Antiproliferative activity against human U87 cells assessed as reduction in cell growth incubated for 4 days by cell-titer glo assay; assay type: functional, cell-based, U-87MG ATCC; conditions: 96 h
Method in brief: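 Cells grown in RPMI1640 with 10% FBS, 2 mM glutamine and penicillin-streptomycin at 37 °C, 5% CO₂. Viability read as ATP by CellTiter-Glo luminescence. IC50 as mean ± SD from triplicate experiments.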

[3] = tested on: HepG2; assay: Induction of vacuolization in human HepG2 cells at 100 nM by microscopic analysis; assay type: functional, cell-based
[4] = tested on: NCI-H522; assay: Induction of vacuolization in human NCI-H522 cells at 100 nM by microscopic analysis; assay type: functional, cell-based
[5] = tested on: SK-MEL-28; assay: Induction of vacuolization in human SK-MEL-28 cells at 100 nM by microscopic analysis; assay type: functional, cell-based
[6] = tested on: HCT-15; assay: Induction of vacuolization in human HCT-15 cells at 100 nM by microscopic analysis; assay type: functional, cell-based
[7] = tested on: OVCAR-3; assay: Induction of vacuolization in human OVCAR-3 cells at 100 nM by microscopic analysis; assay type: functional, cell-based
[8] = tested on: LNCaP; assay: Induction of vacuolization in human LNCaP cells at 100 nM by microscopic analysis; assay type: functional, cell-based
[9] = tested on: U-87MG ATCC; assay: Induction of methuosis in human U87 cells assessed as rounded cytoplasmic vacuoles at 10 nM measured after 24 hrs by […] staining based microscopic analysis; assay type: functional, cell-based
Method in brief: (§1)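 U87 cells were cultured in RPMI1640 with 10% FBS at 37 °C, 5% CO₂, and compound-treated for 24 h across 0.01-10. Cytoplasmic vacuolization was imaged by microscopy, with time-lapse confocal tracking of vesicle movement, vacuole fusion, cell rounding and disintegration. Macropinocytic origin was checked by lucifer yellow uptake and by staining with ER and Golgi markers.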

[10] = tested on: U-87MG ATCC; assay: Induction of methuosis in human U87 cells assessed as macropinocytosis by measuring cytoplasmic vacuolization at 10 nM incubated for 24 hrs by […] staining based confocal microscopic analysis; assay type: functional, cell-based
Method in brief: as §1

[11] = tested on: U-87MG ATCC; assay: Induction of methuosis in human U87 cells assessed as increase in size of cytoplasmic vacuoles at 10 nM measured after 24 hrs by […] staining based microscopic analysis; assay type: functional, cell-based
Method in brief: as §1

[12] = tested on: U-87MG ATCC; assay: Induction of methuosis in human U87 cells assessed as increase in intracellular vacuolization in para nuclear region at 10 nM measured < 2 hrs by microscopic analysis; assay type: functional, cell-based; conditions: time hrs <2
[13] = tested on: U-87MG ATCC; assay: Induction of methuosis in human U87 cells assessed as increase in accumulation of small vesicles at 10 nM measured after 24 hrs by […] staining based microscopic analysis; assay type: functional, cell-based
Method in brief: as §1

[14] = tested on: U-87MG ATCC; assay: Induction of methuosis in human U87 cells assessed as disintegrated cytoplasmic vacuoles at 10 nM measured after 24 hrs by […] staining based microscopic analysis; assay type: functional, cell-based
Method in brief: as §1

[15] = tested on: U-87MG ATCC; assay: Induction of methuosis in human U87 cells assessed as increase in number of cytoplasmic vacuoles at 10 nM measured after 24 hrs by […] staining based microscopic analysis; assay type: functional, cell-based
Method in brief: as §1

[16] = tested on: U-87MG ATCC; assay: Induction of vacuolization in human U87 cells at 31.6 nM incubated for 4 days by microscopic analysis; assay type: functional, cell-based; conditions: time 4.0 day
Method in brief: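 Cytoplasmic vacuolization was first screened visually by microscope in U87 cells treated with each compound at 1. Positive compounds were then titrated down to 0.01. Each was scored by its minimal effective concentration: 5 if vacuoles were significant at 10 nM, 4 at 31.6 nM, and so on downward.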

[17] = target: Vimentin (Homo sapiens) (UniProt P08670); assay: Binding affinity to vimentin in human U87 cells at 100 nM incubated for 2 hrs by MALDI-MS/MS analysis; assay type: cell-based
Method in brief: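 Live U87 cells treated with the alkyne photoaffinity probe at 100 nM (DMSO control), then UV irradiated (315-385 nm, 30 min) through the flask bottom. Lysed in Hepes buffer pH 7.5 and click-reacted with biotin-N₃ (1 mM CuSO₄, 1 mM TCEP). Streptavidin-agarose enrichment, 10% SDS-PAGE separation, then LC-MS/MS identification.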

Vimentin (Homo sapiens), sequence (P08670 whole entry): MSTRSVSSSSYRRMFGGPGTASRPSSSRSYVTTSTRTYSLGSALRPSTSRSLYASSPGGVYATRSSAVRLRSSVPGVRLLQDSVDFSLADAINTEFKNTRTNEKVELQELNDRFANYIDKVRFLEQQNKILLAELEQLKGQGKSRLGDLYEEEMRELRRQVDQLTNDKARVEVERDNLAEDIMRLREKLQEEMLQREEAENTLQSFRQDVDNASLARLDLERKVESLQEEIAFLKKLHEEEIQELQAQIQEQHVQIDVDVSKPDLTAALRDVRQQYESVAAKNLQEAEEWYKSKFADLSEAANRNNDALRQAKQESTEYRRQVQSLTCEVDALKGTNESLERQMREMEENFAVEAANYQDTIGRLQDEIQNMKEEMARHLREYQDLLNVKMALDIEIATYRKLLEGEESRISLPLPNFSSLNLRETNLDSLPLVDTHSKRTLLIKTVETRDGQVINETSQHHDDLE

## O=C(Nc1ccc(F)cc1)Nc1ccc(Nc2nc(/C=C/c3ccc(Cl)cc3)nc(N3CCOCC3)n2)cc1
[1]
  Activity: Active
[2]
  IC50: 2500 nM

## O=C(Nc1ccc(F)cc1)Nc1ccc(Nc2nc(/C=C/c3ccccc3)nc(N3CCOCC3)n2)cc1
[1]
  Activity: Active
[2]
  IC50: 4750 nM

## O=C(Nc1ccc(Nc2nc(/C=C/c3ccccc3)nc(N3CCOCC3)n2)cc1)Nc1ccc(C(=O)NCCN2CCCCC2)cc1
[1]
  Activity: Active
[2]
  IC50: 1110 nM

## O=C(Nc1ccc(Nc2nc(/C=C/c3ccccc3)nc(N3CCOCC3)n2)cc1)Nc1ccc(C(=O)NCCN2CCOCC2)cc1
[1]
  Activity: Active
[2]
  IC50: 550 nM

## O=C(Nc1ccc(Cl)cc1)Nc1cccc(Nc2nc(/C=C/c3cccc([N+](=O)[O-])c3)nc(N3CCOCC3)n2)c1
[1]
  Activity: inactive
[2]
  IC50: 3660 nM

## O=C(Nc1ccc(Cl)cc1)Nc1ccc(Nc2nc(/C=C/c3cccc([N+](=O)[O-])c3)nc(N3CC(O)C3)n2)cc1
[1]
  Activity: inactive
[2]
  IC50: 1320 nM

## CN1CCN(c2nc(/C=C/c3cccc([N+](=O)[O-])c3)nc(Nc3ccc(NC(=O)Nc4ccc(Cl)cc4)cc3)n2)CC1
[1]
  Activity: inactive
[2]
  IC50: 1210 nM

## O=C(Nc1ccc(Cl)cc1)Nc1ccc(Nc2nc(/C=C/c3cccc([N+](=O)[O-])c3)nc(N3CCOCC3)n2)cc1
[1]
  Activity: Active
[3]
  Activity: Active
[2]
  IC50: 1710 nM
[4]
  Activity: Active
[5]
  Activity: Active
[6]
  Activity: Active
[7]
  Activity: Active
[8]
  Activity: Active

## O=C(Nc1ccc(Cl)cc1)Nc1ccc(Nc2nc(/C=C/c3ccccc3)nc(N3CCOCC3)n2)cc1
[1]
  Activity: Active
[2]
  IC50: 4790 nM
[9]
  Activity: Active
[10]
  Activity: Active
[11]
  Activity: Active
[12]
  Activity: Active
[13]
  Activity: Active
[14]
  Activity: Active
[15]
  Activity: Active
[16]
  Activity: Active

## CN1CCN(C(=O)c2ccc(NC(=O)Nc3ccc(Nc4nc(/C=C/c5ccccc5)nc(N5CCOCC5)n4)cc3)cc2)CC1
[1]
  Activity: Active
[2]
  IC50: 230 nM

## O=C(Nc1ccc(Cl)cc1)Nc1cccc(Nc2nc(/C=C/c3ccccc3)nc(N3CCOCC3)n2)c1
[1]
  Activity: inactive
[2]
  IC50: 1000 nM

## CN(C)C(=O)c1ccc(NC(=O)Nc2ccc(Nc3nc(/C=C/c4ccccc4)nc(N4CCOCC4)n3)cc2)cc1
[1]
  Activity: Active
[2]
  IC50: 530 nM

## O=C(Nc1ccc(Nc2nc(/C=C/c3ccc(Cl)cc3)nc(N3CCOCC3)n2)cc1)Nc1cccc(F)c1
[1]
  Activity: Active
[2]
  IC50: 4410 nM

## CC1CCN(C(=O)c2ccc(NC(=O)Nc3ccc(Nc4nc(/C=C/c5ccccc5)nc(N5CCOCC5)n4)cc3)cc2)CC1
[1]
  Activity: Active
[2]
  IC50: 870 nM

## C#CCCC1(CCNC(=O)c2ccc(NC(=O)Nc3ccc(Nc4nc(/C=C/c5ccccc5)nc(N5CCOCC5)n4)cc3)cc2)N=N1
[17]
  Activity: Active
[16]
  Activity: Active

## O=C(Nc1ccc(F)cc1)Nc1ccc(Nc2nc(/C=C/c3cccc(Cl)c3)nc(N3CCOCC3)n2)cc1
[1]
  Activity: Active
[2]
  IC50: 1330 nM

## O=C(Nc1ccc(Nc2nc(/C=C/c3ccccc3)nc(N3CCOCC3)n2)cc1)Nc1ccc(C(=O)NCCN2CCCC2)cc1
[1]
  Activity: Active
[2]
  IC50: 1430 nM

## O=C(Nc1ccc(F)cc1)Nc1ccc(Nc2nc(/C=C/c3cccc([N+](=O)[O-])c3)nc(N3CCOCC3)n2)cc1
[1]
  Activity: Active
[2]
  IC50: 1110 nM

## O=C(Nc1ccc(Cl)cc1)Nc1ccc(Nc2nc(/C=C/c3cccc([N+](=O)[O-])c3)nc(N3CCCC3)n2)cc1
[1]
  Activity: inactive
[2]
  IC50: 4470 nM

## CN(C)CCCNC(=O)c1ccc(NC(=O)Nc2ccc(Nc3nc(/C=C/c4ccccc4)nc(N4CCOCC4)n3)cc2)cc1
[1]
  Activity: Active
[2]
  IC50: 2310 nM

## CN(C)CCNC(=O)c1ccc(NC(=O)Nc2ccc(Nc3nc(/C=C/c4ccccc4)nc(N4CCOCC4)n3)cc2)cc1
[1]
  Activity: Active
[2]
  IC50: 2480 nM

## CN(C)c1nc(/C=C/c2cccc([N+](=O)[O-])c2)nc(Nc2ccc(NC(=O)Nc3ccc(Cl)cc3)cc2)n1
[1]
  Activity: inactive
[2]
  IC50: 5120 nM

## O=C(Nc1ccc(Cl)cc1)Nc1cccc(Nc2nc(/C=C/c3cccc(Cl)c3)nc(N3CCOCC3)n2)c1
[1]
  Activity: inactive
[2]
  IC50: 2200 nM
